Data from ChEMBL document CHEMBL1153899, “Discovery of benzothiazole derivatives as efficacious and enterocyte-specific MTP inhibitors” (Bioorg Med Chem Lett, 2009).
Active and inactive are the calls of the source. No cut-off for these calls is given here.

Columns and labels:
[1] = Half life in Sprague-Dawley rat liver at 10 mg/kg, po; format: ADME, organism-based; parameters: dose 10 mg/kg, route oral
How it was run: (§1)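 Dose-proportionality PK in Sprague–Dawley rats (n = 3) given single oral doses of 3, 10, 30 or 100 mg/kg. Liver and plasma were sampled at 0.5, 1, 2, 4 and 8 h and assayed for drug concentration to derive Cmax, AUC(0–∞) and T1/2.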

[2] = Half life in Sprague-Dawley rat liver at 30 mg/kg, po; format: ADME, organism-based; parameters: dose 30 mg/kg, route oral; how it was run: as §1
[3] = Half life in Sprague-Dawley rat liver at 100 mg/kg, po; format: ADME, organism-based; parameters: dose 100 mg/kg, route oral; how it was run: as §1
Mus musculus [4] = test: Increase in peptide YY level in 3-day high fat diet fed C57BL/6 mouse at 10 mg/kg, po daily for 3 days; format: functional, organism-based; parameters: dose 10 mg/kg
Mus musculus [5] = test: Increase in peptide YY level in 3-day high fat diet fed C57BL/6 mouse at 3 mg/kg, po daily for 3 days; format: functional, organism-based; parameters: dose 3 mg/kg
How it was run: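 C57BL/6 male mice (n = 9) on high-fat diet were dosed po once daily for 3 days with vehicle (5% PEG400, 0.25% Tween 80, 94.25% H2O) or test article, then given a final morning dose. Blood was taken at 30 min, 2 h and 6 h, and PYY was measured by EIA kit. Statistics by Student's t test.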

Mus musculus [6] = test: Decrease in plasma triglyceride level in […] C57BL/6 mouse at 3 mg/kg, po daily for 3 days measured after 6 hrs; format: functional; parameters: scale not given: the % may be the effect or the level left
How it was run: (§2)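 Lean C57BL/6 mice were given high-fat diet for 1 week, then dosed orally once daily in the evening for 3 days. Food intake and body weight were recorded daily. At the end a morning dose was given, and blood was drawn at 30 min, 2 h and 6 h for plasma triglycerides.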

Mus musculus [7] = test: Decrease in plasma triglyceride level in […] C57BL/6 mouse at 10 mg/kg, po daily for 3 days measured after 6 hrs; format: functional; parameters: scale not given: the % may be the effect or the level left
HepG2 = test: Inhibition of apoB secretion in human HepG2 cells after 40 hrs by ELISA; format: functional, cell-based; conditions: HepG2, 40 h
[8] = Inhibition of MTP from dog liver microsomes by scintillation counting; parameters: species or system Canis lupus familiaris, Microsome
Mus musculus [9] = test: Decrease in total food intake in 3-day high fat diet fed C57BL/6 mouse at 3 mg/kg, po daily for 3 days; format: functional; parameters: scale not given: the % may be the effect or the level left; how it was run: as §2
Mus musculus [10] = test: Decrease in total food intake in 3-day high fat diet fed C57BL/6 mouse at 10 mg/kg, po daily for 3 days; format: functional; parameters: scale not given: the % may be the effect or the level left
Mus musculus [11] = test: Decrease in body weight in […] at 3 mg/kg, po daily for 3 days; format: functional, C57BL/6; parameters: scale not given: the % may be the effect or the level left
Mus musculus [12] = test: Decrease in body weight in […] at 10 mg/kg, po daily for 3 days; format: functional, C57BL/6; parameters: scale not given: the % may be the effect or the level left
Mus musculus [13] = test: Decrease in total food intake in 28-day diet-induced obesity C57BL/6 mouse model at 3 mg/kg, po daily for 4 weeks measured on day 21; format: functional; parameters: scale not given: the % may be the effect or the level left
How it was run: (§3)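 C57BL/6 male mice were fed high-fat diet for 4 weeks beforehand to about 40 g and kept on it throughout. Groups of n = 10 were dosed po once daily for 4 weeks at 1 or 3 mg/kg, or vehicle (5% PEG400, 0.25% Tween 80, 94.25% H2O). Food was weighed and replaced with pre-weighed food 3 times weekly. Fed plasma glucose was taken at 2 weeks and insulin at 4 weeks.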

Mus musculus [14] = test: Decrease in total food intake in 28-day diet-induced obesity C57BL/6 mouse model at 1 mg/kg, po daily for 4 weeks measured on day 21; format: functional; parameters: scale not given: the % may be the effect or the level left; how it was run: as §3
Mus musculus [15] = test: Decrease in body weight in 28-day diet-induced obesity C57BL/6 mouse model at 3 mg/kg, po daily for 4 weeks; format: functional; parameters: scale not given: the % may be the effect or the level left; how it was run: as §3
Mus musculus [16] = test: Increase in body weight in 28-day diet-induced obesity C57BL/6 mouse model at 1 mg/kg, po daily for 4 weeks; format: functional; how it was run: as §3
Mus musculus [17] = test: Decrease in plasma glucose level in 28-day diet-induced obesity C57BL/6 mouse model at 1 to 3 mg/kg, po daily for 4 weeks measured on week 2; format: functional, organism-based; how it was run: as §3
Mus musculus [18] = test: Decrease in plasma glucose level in 28-day diet-induced obesity C57BL/6 mouse model at 1 to 3 mg/kg, po daily for 4 weeks; format: functional, organism-based; how it was run: as §3
Mus musculus [19] = test: Decrease in insulin level in 28-day diet-induced obesity C57BL/6 mouse model at 3 mg/kg, po daily for 4 weeks; format: functional, organism-based; parameters: dose 3 mg/kg; how it was run: as §3
Mus musculus [20] = test: Decrease in plasma triglyceride level in 28-day diet-induced obesity C57BL/6 mouse model at 1 to 3 mg/kg, po daily for 4 weeks; format: functional, organism-based; how it was run: as §3
Mus musculus [21] = test: Decrease in total cholesterol level in 28-day diet-induced obesity C57BL/6 mouse model at 1 to 3 mg/kg, po daily for 4 weeks; format: functional, organism-based
Mus musculus [22] = test: Toxicity in 28-day diet-induced obesity C57BL/6 mouse model assessed as liver alanine aminotransferase level at 1 to 3 mg/kg, po daily for 4 weeks; format: organism-based; parameters: dose 1-3 mg/kg, route oral; conditions: in vivo, 672 h
How it was run: (§4)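 C57BL/6 male mice kept on high fat diet 4 weeks before study (body weight about 40 g) and throughout; n = 10, dosed orally once daily for 4 weeks at 1 or 3 mg/kg, vehicle 5% PEG400, 0.25% Tween 80, 94.25% H2O; liver weight and ALT, AST, alkaline phosphatase assessed after 4 weeks.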

Mus musculus [23] = test: Toxicity in 28-day diet-induced obesity C57BL/6 mouse model assessed as liver aspartate aminotransferase level at 1 to 3 mg/kg, po daily for 4 weeks; format: organism-based; parameters: dose 1-3 mg/kg, route oral; conditions: in vivo, 672 h; how it was run: as §4
Mus musculus [24] = test: Toxicity in 28-day diet-induced obesity C57BL/6 mouse model assessed as liver alkaline phosphatase level at 1 to 3 mg/kg, po daily for 4 weeks; format: organism-based; parameters: dose 1-3 mg/kg, route oral; conditions: in vivo, 672 h; how it was run: as §4
Mus musculus [25] = test: Toxicity in 28-day diet-induced obesity C57BL/6 mouse model assessed as increase in liver weight at 1 to 3 mg/kg, po daily for 4 weeks; format: organism-based; parameters: dose 1-3 mg/kg, route oral; conditions: in vivo, 672 h; how it was run: as §4
[26] = Clearance in Sprague-Dawley rat at 1 mg/kg, iv; format: ADME, organism-based; parameters: dose 1 mg/kg, route intravenous; conditions: in vivo
[27] = Half life in Sprague-Dawley rat at 1 mg/kg, iv; format: ADME, organism-based; parameters: dose 1 mg/kg, route intravenous; conditions: in vivo
[28] = Volume of distribution in Sprague-Dawley rat at 1 mg/kg, iv; format: ADME, organism-based; parameters: dose 1 mg/kg, route intravenous; conditions: in vivo
How it was run: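 Rats given IV bolus at 1 mg/kg; clearance, half-life and volume of distribution derived from plasma drug concentrations.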

- half-life [1]: 19.4 h
- half-life [2]: 23.7 h
- half-life [3]: 6.44 h
- IC50 (HepG2): 6.2 nM
- IC50 [8]: 11.2 nM
- clearance [26]: 17.2 mL/min/kg
- half-life [27]: 2 h
- Vd [28]: 2.99 L/kg
SMILES: CC(C)c1ccc(-c2ccccc2C(=O)Nc2ccc3nc(C(=O)N[C@H](C(=O)N(C)Cc4ccc(F)cc4)c4ccccc4)sc3c2)cc1
- Activity (Mus musculus [4]): Active
- Activity (Mus musculus [5]): Active
- Activity (Mus musculus [6]): 11%
- Activity (Mus musculus [7]): 45%
- Activity (Mus musculus [9]): 14%
- Activity (Mus musculus [10]): 19%
- Activity (Mus musculus [11]): 3%
- Activity (Mus musculus [12]): 4%
- Activity (Mus musculus [13]): 12%
- Activity (Mus musculus [14]): 9%
- Activity (Mus musculus [15]): 3%
- Activity (Mus musculus [16]): 1%
- Activity (Mus musculus [17]): Active
- Activity (Mus musculus [18]): Active
- Activity (Mus musculus [19]): Active
- Activity (Mus musculus [20]): Active
- Activity (Mus musculus [21]): Active
- Activity (Mus musculus [22]): Non-toxic
- Activity (Mus musculus [23]): Non-toxic
- Activity (Mus musculus [24]): Non-toxic
- Activity (Mus musculus [25]): Non-toxic
